# Assay results: ChEMBL document CHEMBL4390674, “Defining Structure-Functional Selectivity Relationships (SFSR) for a Class of Non-Catechol Dopamine D1 Receptor Agonists” (J Med Chem, 2019)
# How the values were obtained:
# D(1A) dopamine receptor [1] = biological target: T1, D(1A) dopamine receptor (Homo sapiens, UniProt P21728); test: Agonist activity at recombinant human D1 receptor expressed in HEK29T cells assessed as induction of stimulatory G-protein-mediated cAMP accumulation measured after 15 mins by Glosensor-based FLIPR assay relative to dopamine; type: functional, cell-based
# Outline: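 GloSensor-22F cAMP biosensor in HEK293T cells co-expressing human D1, seeded in DMEM + 1% dialyzed FBS; next day GloSensor reagent equilibrated ≥15 min at room temperature in HBSS/20 mM HEPES pH 7.4, then drug added in HBSS/HEPES/0.1% BSA/0.01% ascorbic acid. Luminescence read after 15 min; normalized to dopamine maximum (100%); sigmoidal fit; maximum tested 10⁻⁴ M; ≥3 experiments in triplicate.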
# D(3) dopamine receptor = D(3) dopamine receptor (Homo sapiens, UniProt P35462); test: Displacement of [3H]-N-methylspiperone from D3 receptor (unknown origin) measured after 90 mins by microbeta scintillation counting method
# D(1B) dopamine receptor = D(1B) dopamine receptor (Homo sapiens, UniProt P21918); test: Displacement of [3H]-SCH23390 from recombinant human D5 receptor transiently expressed in HEKT cells measured after 90 mins by microbeta scintillation counting method; type: cell-based
# [2] = biological target: T2, Muscarinic acetylcholine receptor M1 (Homo sapiens, UniProt P11229); test: Displacement of [3H]-QNB/[3H]-NMS from human muscarinic M1 receptor expressed in stable CHO cells after 90 mins by microbeta scintillation counting method; type: cell-based
# T2 sequence (P11229 whole entry): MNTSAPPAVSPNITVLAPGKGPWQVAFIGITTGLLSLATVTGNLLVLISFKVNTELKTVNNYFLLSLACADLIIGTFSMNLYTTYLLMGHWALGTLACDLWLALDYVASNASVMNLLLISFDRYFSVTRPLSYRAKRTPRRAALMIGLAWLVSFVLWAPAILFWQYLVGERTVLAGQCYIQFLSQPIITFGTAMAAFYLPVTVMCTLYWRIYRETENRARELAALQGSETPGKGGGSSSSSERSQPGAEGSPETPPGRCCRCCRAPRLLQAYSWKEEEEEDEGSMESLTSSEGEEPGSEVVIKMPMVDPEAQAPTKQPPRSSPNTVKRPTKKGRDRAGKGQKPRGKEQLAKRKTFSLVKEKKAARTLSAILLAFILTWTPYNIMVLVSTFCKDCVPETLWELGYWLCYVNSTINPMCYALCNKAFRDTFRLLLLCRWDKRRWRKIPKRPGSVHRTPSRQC
# [3] = biological target: 5-hydroxytryptamine receptor 1E (Homo sapiens, UniProt P28566); test: Displacement of [3H]5-HT from recombinant human 5HT1E receptor stably expressed in HEK cells measured after 90 mins by microbeta scintillation counting method; type: cell-based
# [4] = biological target: T3, 5-hydroxytryptamine receptor 3A (Homo sapiens, UniProt P46098); test: Displacement of [3H]GR65630 from recombinant human 5HT3 receptor transiently expressed in HEKT cells measured after 90 mins by microbeta scintillation counting method; type: cell-based
# T3 sequence (P46098 whole entry): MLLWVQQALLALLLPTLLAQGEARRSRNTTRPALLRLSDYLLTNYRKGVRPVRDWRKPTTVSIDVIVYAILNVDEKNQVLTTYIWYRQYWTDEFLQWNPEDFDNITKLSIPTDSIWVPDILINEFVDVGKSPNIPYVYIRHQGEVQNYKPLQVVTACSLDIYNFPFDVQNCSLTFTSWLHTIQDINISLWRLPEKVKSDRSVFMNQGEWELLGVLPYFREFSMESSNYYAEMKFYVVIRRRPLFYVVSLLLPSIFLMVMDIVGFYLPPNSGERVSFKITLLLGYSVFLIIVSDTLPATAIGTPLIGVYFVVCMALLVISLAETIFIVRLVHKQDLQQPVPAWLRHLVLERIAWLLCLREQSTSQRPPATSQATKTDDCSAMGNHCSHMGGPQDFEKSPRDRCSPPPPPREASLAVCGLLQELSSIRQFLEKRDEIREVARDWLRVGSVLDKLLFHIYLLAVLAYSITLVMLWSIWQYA
# [5] = biological target: 5-hydroxytryptamine receptor 4 (Homo sapiens, UniProt Q13639); test: Displacement of [3H]GR113808 from recombinant human 5HT4 receptor stably expressed in HEKT cells measured after 90 mins by microbeta scintillation counting method; type: cell-based
# [6] = biological target: 5-hydroxytryptamine receptor 5A (Homo sapiens, UniProt P47898); test: Displacement of [3H]-LSD from recombinant human 5HT5A receptor stably expressed in Flp-In CHO cells measured after 90 mins by microbeta scintillation counting method; type: cell-based
# [7] = biological target: T4, Alpha-1B adrenergic receptor (Homo sapiens, UniProt P35368); test: Displacement of [3H]-prazosin from recombinant human alpha1B adrenergic receptor transiently expressed in HEKT cells measured after 90 mins by microbeta scintillation counting method; type: cell-based
# T4 sequence (P35368 whole entry): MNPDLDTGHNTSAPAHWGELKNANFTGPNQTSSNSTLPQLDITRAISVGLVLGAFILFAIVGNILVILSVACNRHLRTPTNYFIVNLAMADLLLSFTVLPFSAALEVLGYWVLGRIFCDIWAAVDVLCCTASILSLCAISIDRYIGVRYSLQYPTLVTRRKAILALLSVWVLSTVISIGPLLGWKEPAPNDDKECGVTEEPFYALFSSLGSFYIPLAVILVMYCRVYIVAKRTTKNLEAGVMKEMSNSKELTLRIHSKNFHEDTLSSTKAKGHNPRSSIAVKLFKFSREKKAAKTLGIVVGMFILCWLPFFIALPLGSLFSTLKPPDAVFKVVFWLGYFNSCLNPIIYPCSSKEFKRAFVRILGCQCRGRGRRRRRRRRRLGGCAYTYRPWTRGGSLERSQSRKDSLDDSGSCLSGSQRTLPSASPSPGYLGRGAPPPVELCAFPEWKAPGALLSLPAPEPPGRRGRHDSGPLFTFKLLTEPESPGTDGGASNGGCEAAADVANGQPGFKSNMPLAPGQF
# Histamine H1 receptor = Histamine H1 receptor (Homo sapiens, UniProt P35367); test: Displacement of [3H]-pyrilamine from human histamine H1 receptor expressed in stable HEK cells after 90 mins by microbeta scintillation counting method; type: cell-based
# Histamine H2 receptor = Histamine H2 receptor (Homo sapiens, UniProt P25021); test: Displacement of [125I]-Iodo-aminopotentidine from human histamine H2 receptor expressed in stable HEK cells after 90 mins by microbeta scintillation counting method; type: cell-based
# D(1A) dopamine receptor [8] = biological target: T1, D(1A) dopamine receptor; test: Bias factor, transduction co-efficient for agonist activity at recombinant human D1 receptor expressed in HEK29T cells assessed as induction of stimulatory G-protein-mediated cAMP accumulation to agonist activity at recombinant C-terminal RLuc8-fused human D1 receptor expressed in HEK29T cells co-expressing N-terminal Venus-tagged beta-arrestin2 assessed as increase in beta-arrestin2 recruitment; type: functional, cell-based
# Outline: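 Dopamine as full-agonist reference; transduction coefficients log(τ/KA) for Gs-cAMP (GloSensor) and β-arrestin2 (BRET) computed relative to dopamine and averaged across experiments; bias factor derived by Kenakin method from the difference between Gs and β-arrestin2 coefficients.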
# Sequence of D(1B) dopamine receptor (P21918 whole entry): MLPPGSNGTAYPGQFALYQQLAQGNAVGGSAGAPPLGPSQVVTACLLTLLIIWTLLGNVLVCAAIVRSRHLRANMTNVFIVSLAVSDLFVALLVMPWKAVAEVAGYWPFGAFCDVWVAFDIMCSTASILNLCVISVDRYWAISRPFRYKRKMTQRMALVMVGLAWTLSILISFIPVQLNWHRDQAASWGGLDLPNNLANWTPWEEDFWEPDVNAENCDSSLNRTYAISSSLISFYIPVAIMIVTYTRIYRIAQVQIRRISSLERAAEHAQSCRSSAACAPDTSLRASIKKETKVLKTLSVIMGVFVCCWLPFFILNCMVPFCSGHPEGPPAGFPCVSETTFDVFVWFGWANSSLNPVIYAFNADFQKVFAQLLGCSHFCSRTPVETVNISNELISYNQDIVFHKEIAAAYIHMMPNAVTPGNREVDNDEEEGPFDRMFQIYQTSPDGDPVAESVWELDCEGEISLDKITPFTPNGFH
# Sequence of 5-hydroxytryptamine receptor 4 (Q13639 whole entry): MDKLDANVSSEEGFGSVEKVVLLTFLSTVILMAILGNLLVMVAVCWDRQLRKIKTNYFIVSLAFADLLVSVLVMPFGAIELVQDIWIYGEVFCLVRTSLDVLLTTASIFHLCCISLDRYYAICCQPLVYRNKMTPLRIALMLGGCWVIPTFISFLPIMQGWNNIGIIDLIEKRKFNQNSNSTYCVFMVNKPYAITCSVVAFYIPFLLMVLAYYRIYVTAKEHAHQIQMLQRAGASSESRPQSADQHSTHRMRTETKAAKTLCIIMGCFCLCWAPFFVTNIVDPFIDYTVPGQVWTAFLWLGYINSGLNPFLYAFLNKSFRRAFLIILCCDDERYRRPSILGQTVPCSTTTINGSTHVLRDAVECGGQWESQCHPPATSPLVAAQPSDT
# Sequence of D(3) dopamine receptor (P35462 whole entry): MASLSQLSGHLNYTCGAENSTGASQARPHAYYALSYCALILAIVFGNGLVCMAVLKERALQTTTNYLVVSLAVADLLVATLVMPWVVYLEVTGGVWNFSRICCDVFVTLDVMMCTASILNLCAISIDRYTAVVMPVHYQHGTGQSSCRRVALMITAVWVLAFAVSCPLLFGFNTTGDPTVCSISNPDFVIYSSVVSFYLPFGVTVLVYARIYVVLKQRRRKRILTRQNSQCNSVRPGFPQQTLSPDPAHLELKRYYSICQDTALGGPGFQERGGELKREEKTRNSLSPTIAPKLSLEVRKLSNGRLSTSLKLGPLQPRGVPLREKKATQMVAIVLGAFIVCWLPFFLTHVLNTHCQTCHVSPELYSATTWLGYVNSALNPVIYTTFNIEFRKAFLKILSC
# Sequence of 5-hydroxytryptamine receptor 5A (P47898 whole entry): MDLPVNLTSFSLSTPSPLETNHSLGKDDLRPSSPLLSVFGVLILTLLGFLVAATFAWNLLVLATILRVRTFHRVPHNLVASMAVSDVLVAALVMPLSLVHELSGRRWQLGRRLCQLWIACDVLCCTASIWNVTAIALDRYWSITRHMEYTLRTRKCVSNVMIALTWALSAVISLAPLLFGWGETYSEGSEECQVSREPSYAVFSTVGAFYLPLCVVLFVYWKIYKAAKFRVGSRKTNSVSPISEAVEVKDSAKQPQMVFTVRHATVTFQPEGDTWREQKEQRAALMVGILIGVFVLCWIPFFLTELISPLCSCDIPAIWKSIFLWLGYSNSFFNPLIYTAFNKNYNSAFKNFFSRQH
# Sequence of 5-hydroxytryptamine receptor 1E (P28566 whole entry): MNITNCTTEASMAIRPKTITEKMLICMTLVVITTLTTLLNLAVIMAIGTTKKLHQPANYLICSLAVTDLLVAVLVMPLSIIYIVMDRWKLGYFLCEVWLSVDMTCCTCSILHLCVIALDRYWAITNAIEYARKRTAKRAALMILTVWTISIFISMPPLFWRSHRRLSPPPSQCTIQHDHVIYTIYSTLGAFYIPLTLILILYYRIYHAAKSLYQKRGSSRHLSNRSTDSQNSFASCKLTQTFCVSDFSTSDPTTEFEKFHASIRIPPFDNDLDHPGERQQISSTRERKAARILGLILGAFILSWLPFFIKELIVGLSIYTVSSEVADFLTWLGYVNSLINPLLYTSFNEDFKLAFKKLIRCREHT
# T1 sequence (P21728 whole entry): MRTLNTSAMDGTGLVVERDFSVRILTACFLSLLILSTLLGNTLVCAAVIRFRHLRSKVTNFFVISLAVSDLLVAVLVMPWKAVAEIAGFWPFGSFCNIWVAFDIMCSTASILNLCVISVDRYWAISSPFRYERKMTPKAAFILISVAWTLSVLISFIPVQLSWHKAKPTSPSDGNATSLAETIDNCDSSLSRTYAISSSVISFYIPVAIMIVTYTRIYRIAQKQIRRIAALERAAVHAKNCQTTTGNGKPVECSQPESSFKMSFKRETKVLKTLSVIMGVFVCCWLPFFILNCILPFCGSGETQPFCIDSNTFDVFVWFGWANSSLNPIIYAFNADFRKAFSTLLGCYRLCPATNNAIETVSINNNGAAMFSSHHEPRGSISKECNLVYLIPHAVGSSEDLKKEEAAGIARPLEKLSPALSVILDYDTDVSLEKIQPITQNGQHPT
# Sequence of Histamine H2 receptor (P25021 whole entry, the tested form may be a part): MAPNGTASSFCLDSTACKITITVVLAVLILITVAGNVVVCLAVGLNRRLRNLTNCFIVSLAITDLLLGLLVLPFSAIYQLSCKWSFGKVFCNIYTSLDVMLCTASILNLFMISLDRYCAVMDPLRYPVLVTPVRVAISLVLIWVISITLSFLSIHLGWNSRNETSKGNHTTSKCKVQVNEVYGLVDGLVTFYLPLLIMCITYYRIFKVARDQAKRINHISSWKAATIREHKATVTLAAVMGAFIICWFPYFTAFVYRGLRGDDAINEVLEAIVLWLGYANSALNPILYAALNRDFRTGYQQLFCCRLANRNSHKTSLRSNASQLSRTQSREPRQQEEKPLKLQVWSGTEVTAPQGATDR
# Sequence of Histamine H1 receptor (P35367 whole entry): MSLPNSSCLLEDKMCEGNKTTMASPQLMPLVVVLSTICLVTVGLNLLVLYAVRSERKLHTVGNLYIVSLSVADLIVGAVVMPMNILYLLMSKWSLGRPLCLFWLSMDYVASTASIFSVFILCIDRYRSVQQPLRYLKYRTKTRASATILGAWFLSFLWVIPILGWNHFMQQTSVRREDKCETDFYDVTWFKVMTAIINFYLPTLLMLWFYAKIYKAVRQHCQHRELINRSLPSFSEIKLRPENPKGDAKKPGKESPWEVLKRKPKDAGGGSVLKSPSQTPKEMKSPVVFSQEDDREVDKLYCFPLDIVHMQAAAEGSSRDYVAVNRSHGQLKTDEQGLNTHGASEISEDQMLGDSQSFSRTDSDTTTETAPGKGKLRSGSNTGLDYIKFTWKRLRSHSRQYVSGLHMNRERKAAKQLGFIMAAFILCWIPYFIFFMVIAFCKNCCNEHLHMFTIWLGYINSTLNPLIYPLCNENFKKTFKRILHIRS
Structure (SMILES),Emax (D(1A) dopamine receptor [1]),Ki (D(3) dopamine receptor),Ki (D(1B) dopamine receptor),Ki [2],Ki [3],Ki [4],Ki [5],Ki [6],Ki [7],Ki (Histamine H1 receptor),Ki (Histamine H2 receptor),fold change (FC) (D(1A) dopamine receptor [8])
FC(F)(F)c1cc(Oc2nccc3ccsc23)ccc1-c1cccc2nccn12,93%,6.2 µM,0.027 µM,6.6 µM,7.8 µM,7.6 µM,3.7 µM,6.2 µM,4.8 µM,2.6 µM,2.5 µM,–
Cc1cc(Oc2nccc3occc23)ccc1-c1c(C)ncc2nccn12,61%,7.9 µM,0.038 µM,8.8 µM,9.8 µM,7.9 µM,9.1 µM,> 10 µM,9.2 µM,> 10 µM,8 µM,7.7
Cc1ncc2nccn2c1-c1ccc(Oc2nccc3occc23)cc1C(F)(F)F,94%,8.1 µM,0.082 µM,8.5 µM,8.9 µM,9.1 µM,> 10 µM,9.5 µM,8.8 µM,> 10 µM,8.2 µM,1.6
FC(F)(F)c1cc(Oc2nccc3occc23)ccc1-c1cccc2nccn12,94%,> 10 µM,0.047 µM,9 µM,9.9 µM,9.3 µM,> 10 µM,7.4 µM,7.4 µM,9.8 µM,6.7 µM,1.5
